Reference: ChEMBL document CHEMBL4373706, “Discovery of Inhibitors of Aurora/PLK Targets as Anticancer Agents” (J Med Chem, 2019)
pKd: −log10 of the molar value. Activity calls are given as the source filed them. The rule behind the calls is not given here.

Tests used:
[1] = species on record: Homo sapiens; assay: Inhibition of AURKA/PLK1 in human HCT116 cells assessed as increase in histone H3 Ser10 phosphorylation measured after 24 to 48 hrs by Western blot analysis; assay type: cell-based
[2] = biological target: Cyclin-dependent kinase 6 (Homo sapiens, UniProt Q00534); assay: Binding affinity to wild-type human full-length CDK6 (M1 to A326 residues) expressed in mammalian expression system measured after 1 hr by kinomescan method; conditions: pooled result: one value given for 15 cell lines, strains, targets or settings
Cyclin-dependent kinase 6, sequence (Q00534 whole entry, the tested form may be a part): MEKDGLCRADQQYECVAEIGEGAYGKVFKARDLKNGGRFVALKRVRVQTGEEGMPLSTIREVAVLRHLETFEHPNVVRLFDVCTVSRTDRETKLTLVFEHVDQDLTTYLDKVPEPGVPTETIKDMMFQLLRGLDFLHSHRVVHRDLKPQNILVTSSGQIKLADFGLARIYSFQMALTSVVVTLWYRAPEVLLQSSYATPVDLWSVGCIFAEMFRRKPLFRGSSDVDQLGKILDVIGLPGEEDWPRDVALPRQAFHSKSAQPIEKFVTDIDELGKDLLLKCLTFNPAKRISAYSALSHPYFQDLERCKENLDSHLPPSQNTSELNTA

[3] = Toxicity in BALB/c mouse xenografted with human HCT116 cells assessed as change in body weight at 1 to 5 mg/kg, iv administered every 3 days for 24 days measured post-last dose; assay type: organism-based; conditions: in vivo
[4] = biological target: Serine/threonine-protein kinase PLK2 (Homo sapiens, UniProt Q9NYY3); assay: Binding affinity to wild-type human partial length PLK2 (H58 to F354 residues) expressed in mammalian expression system measured after 1 hr by kinomescan method
Serine/threonine-protein kinase PLK2, sequence (Q9NYY3 whole entry, the tested form may be a part): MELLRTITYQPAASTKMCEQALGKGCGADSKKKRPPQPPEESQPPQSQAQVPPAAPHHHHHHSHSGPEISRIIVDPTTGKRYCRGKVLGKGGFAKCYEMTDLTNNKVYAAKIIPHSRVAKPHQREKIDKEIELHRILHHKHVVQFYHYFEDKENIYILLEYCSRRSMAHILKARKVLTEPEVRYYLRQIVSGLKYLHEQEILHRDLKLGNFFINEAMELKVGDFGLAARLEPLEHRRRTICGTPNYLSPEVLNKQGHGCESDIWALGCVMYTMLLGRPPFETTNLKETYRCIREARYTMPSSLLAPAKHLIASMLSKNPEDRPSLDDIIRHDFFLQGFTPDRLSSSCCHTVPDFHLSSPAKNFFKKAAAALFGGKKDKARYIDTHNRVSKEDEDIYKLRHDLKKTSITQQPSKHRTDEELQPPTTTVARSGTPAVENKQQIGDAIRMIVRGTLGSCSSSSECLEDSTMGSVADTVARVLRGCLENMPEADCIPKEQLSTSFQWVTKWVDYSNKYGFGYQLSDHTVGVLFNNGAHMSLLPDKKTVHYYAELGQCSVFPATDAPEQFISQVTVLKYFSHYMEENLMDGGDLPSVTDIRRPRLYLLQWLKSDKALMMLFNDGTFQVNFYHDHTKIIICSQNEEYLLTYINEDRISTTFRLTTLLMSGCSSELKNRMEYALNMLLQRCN
In short: (§1)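 KINOMEscan competition binding assay. A 321-kinase panel was first screened at 10 μM compound, and binding affinities were then determined for Aurora and PLK family members.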

[5] = test system: HCT-116; assay: Induction of apoptosis in human HCT116 cells assessed as apoptotic cell population at 10 uM measured after 48 hrs by Annexin V-FITC/propidium iodide staining-based flow cytometry (reference value: 5.9%); assay type: functional
[6] = test system: HCT-116; assay: Induction of apoptosis in human HCT116 cells assessed as apoptotic cell population at 1 uM measured after 48 hrs by Annexin V-FITC/propidium iodide staining-based flow cytometry (reference value: 5.9%); assay type: functional
[7] = biological target: T1, Aurora kinase A (Homo sapiens, UniProt O14965); assay: Binding affinity to wild-type human partial length AURKA (E122 to K401 residues) expressed in mammalian expression system measured after 1 hr by Kinomescan method; in short: as §1
T1 sequence (O14965 whole entry): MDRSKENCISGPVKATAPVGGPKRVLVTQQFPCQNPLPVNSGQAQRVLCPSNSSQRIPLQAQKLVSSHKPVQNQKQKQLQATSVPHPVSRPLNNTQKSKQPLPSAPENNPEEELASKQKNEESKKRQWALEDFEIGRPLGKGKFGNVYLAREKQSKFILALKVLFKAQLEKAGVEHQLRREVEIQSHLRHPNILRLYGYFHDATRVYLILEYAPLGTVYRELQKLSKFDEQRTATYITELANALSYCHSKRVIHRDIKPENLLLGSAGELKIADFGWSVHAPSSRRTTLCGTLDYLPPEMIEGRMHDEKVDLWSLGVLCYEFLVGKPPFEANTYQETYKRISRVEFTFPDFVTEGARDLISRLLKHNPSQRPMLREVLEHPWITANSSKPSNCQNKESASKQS

[8] = Half life in Sprague-Dawley rat at 10 mg/kg, iv administered […] by LC-MS/MS analysis; assay type: ADME, organism-based; conditions: in vivo
[9] = test system: HCT-116; assay: Antitumor activity against human HCT116 cells xenografted in BALB/c mouse assessed as mean survival days at 5 mg/kg, iv administered every 3 days for 60 days (reference value: 25 day); assay type: functional
[10] = biological target: T2, Aurora kinase C (Homo sapiens, UniProt Q9UQB9); assay: Binding affinity to wild-type human full length AURKC (M1 to S275 residues) expressed in bacterial expression system measured after 1 hr by Kinomescan method; in short: as §1
T2 sequence (Q9UQB9 whole entry): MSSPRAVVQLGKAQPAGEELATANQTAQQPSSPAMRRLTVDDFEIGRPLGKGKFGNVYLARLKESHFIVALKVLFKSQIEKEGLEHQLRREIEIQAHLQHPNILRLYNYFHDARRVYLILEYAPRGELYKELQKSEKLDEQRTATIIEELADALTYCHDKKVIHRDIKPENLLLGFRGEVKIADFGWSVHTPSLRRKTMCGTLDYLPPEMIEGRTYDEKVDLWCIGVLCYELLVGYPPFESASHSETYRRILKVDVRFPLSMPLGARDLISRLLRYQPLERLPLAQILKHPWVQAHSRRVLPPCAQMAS

[11] = biological target: T3, Phosphatidylinositol 4,5-bisphosphate 3-kinase catalytic subunit delta isoform (Homo sapiens, UniProt O00329); assay: Binding affinity to wild-type human partial length PIK3CD (R108 to Q1044 residues) expressed in mammalian expression system measured after 1 hr by kinomescan method; conditions: pooled result: one value given for 15 cell lines, strains, targets or settings
T3 sequence (O00329 whole entry): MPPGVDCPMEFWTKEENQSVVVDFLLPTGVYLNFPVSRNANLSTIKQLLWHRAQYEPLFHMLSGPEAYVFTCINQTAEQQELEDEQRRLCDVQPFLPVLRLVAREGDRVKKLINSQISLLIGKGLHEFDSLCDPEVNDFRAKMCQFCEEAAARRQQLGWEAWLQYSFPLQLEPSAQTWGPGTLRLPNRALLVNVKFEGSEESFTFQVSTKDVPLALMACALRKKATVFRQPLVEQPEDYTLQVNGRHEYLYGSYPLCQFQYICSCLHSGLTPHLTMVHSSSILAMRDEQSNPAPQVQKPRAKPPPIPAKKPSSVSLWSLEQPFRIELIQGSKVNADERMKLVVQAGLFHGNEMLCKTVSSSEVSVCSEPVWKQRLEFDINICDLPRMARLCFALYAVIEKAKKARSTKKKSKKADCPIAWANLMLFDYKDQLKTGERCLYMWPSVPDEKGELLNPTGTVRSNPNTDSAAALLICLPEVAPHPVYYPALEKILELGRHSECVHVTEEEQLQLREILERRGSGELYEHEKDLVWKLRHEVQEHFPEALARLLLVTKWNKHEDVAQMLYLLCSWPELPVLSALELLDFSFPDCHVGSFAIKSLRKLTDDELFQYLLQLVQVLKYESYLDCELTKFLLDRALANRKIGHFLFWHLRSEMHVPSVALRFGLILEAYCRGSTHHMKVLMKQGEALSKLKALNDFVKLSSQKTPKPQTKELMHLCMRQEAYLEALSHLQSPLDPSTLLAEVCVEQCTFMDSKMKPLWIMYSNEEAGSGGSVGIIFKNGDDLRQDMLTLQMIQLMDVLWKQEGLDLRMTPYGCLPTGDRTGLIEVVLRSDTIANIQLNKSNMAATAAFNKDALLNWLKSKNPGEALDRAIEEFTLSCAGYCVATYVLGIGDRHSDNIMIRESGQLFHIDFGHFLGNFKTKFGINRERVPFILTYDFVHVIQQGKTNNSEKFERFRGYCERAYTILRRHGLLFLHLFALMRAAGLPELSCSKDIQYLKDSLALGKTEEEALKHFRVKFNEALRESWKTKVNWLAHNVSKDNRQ

[12] = Cmax in Sprague-Dawley rat at 50 mg/kg, po administered via gastric gavage by LC-MS/MS analysis; assay type: ADME, organism-based; parameters: dose 50 mg/kg, route oral; conditions: in vivo

For `O=C(Nc1ccc2cc(C(=O)Nc3nccs3)ccc2c1)c1ccc(Cl)c(Cl)c1`, the inhibition [1] was “Active”, the pKd [2] was 5.10 and the Activity [3] was “Non-Toxic”. The pKd [4] was 6.57, the Activity [5] was 91.4% and the Activity [6] was 41.1%. The pKd [7] was 7.64, the half-life [8] was 16.2 h and the MSD [9] was 45 days. It also gave a pKd [10] of 6.54, a pKd [11] of 5.15 and a Cmax [12] of 25100 ng/mL.
